Measles CPE: protection of cells from measles virus. Measles virus-infected cells, CPE protection, absorbance. protection (pct of control), % at 4 µM. 140,000 compounds, 1.5% hits. AID 841; in the data active = protection mostly above about 24%, no sharp cut-off; inactive = mostly below about 26%
RAM inhibit: blocks the yeast RAM network; inhibition, % at 50 µM; 190,000 compounds, 1.8% hits; AID 868; S. cerevisiae dse1pr::URA3 reporter, 5-FOA growth OD615, 2 d; analog-sensitive cbk1-as2 kinase mutant strain;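 active = inhibition above a set limit, 3 SD over mean compound inhibition, cut at about 8.4% in these data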;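 note: inhibition rescues growth on 5-FOA so higher OD means more RAM inhibition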
INS promoter inh: TRM-6 insulin promoter activity inhibition; TRM-6 cells (human fetal islet line), insulin promoter-eGFP reporter, imaging; reporter expression induced with tamoxifen; inhibition, % at 2 µM; 130,000 compounds, 0.9% hits;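 active = inhibition above the mean plus 3 SD, with well images judged a real hit on visual review, cut at about 60% in these data, passing the limit was not always enough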
Yeast life ext: extends the lifespan of yeast. inhibition of the nicotinamide effect, % at 10 µM. 130,000 compounds, 0.68% hits. AID 775. S. cerevisiae growth with nicotinamide, OD615; deaD strain in restrictive glucose medium;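 active = inhibition above a set limit, placed 3 SD over the median of all compounds, cut at about 26% in these data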
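Assay system: engineered S. cerevisiae DeaD replicative-lifespan strain, galactose-grown log-phase cells; Buffer or medium: CSMM-D glucose medium, restrictive; Probe or stimulus: nicotinamide 1.5 mM; Compound: single dose 10 µM compound, 0.25% DMSO; Schedule: 4 h preincubation then 48 h treatment at 30 °C; Technique: OD615 measurement.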
Mdm2 ligase inh: inhibitors of human Mdm2 E3 ubiquitin ligase. Q00987. cell-based MDM2 ubiquitination luciferase reporter, 2 h; 0 = plate control, 100 = twice control, blank-subtracted. signal enhancement, % at 5 µM. 210,000 compounds, 0.11% hits;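 active = signal enhancement of 30% or more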;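 note: luminescence tracks abundance of the self-degrading MDM2-luciferase fusion protein; higher signal means inhibition of MDM2 E3 ligase activity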
Target sequence (Q00987 whole entry, looked up, the tested form may be a part): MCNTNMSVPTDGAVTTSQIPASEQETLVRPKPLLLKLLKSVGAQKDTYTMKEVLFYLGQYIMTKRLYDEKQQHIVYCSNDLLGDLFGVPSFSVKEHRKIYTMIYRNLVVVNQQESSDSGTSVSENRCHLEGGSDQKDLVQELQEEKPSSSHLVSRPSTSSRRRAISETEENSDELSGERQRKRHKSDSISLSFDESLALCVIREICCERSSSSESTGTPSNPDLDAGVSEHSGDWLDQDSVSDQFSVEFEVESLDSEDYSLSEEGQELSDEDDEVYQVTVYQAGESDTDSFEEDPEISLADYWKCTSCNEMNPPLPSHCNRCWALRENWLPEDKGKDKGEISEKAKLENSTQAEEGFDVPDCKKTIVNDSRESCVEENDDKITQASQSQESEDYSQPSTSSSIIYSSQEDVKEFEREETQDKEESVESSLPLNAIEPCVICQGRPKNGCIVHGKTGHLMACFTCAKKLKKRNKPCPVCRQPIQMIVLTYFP
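Assay system: stable mammalian line carrying autodegrading MDM2–luciferase fusion reporter; Input: 2000 cells in each well; Compound dosing: single-point 5 µM; Schedule: 2 h compound exposure at 37 °C; Signal: SteadyLite luciferase luminescence after 15 min room-temperature reagent incubation; Evaluation: % luminescence enhancement versus blank-corrected plate control mean; Benchmarks: plate controls and plate blanks.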
BB579 growth dn: reduces growth of yeast BB579 in restrictive medium. inhibition, % at 10 µM. S. cerevisiae BB579 growth, OD615, 48 h. 140,000 compounds, 0.51% hits;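 active = inhibition above a set limit, 3 SD over the mean compound inhibition, cut at about 44% in these data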
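controls = amphotericin B 10 µg/mL, positive | assay system = DeaD yeast strain BB579 | schedule = 48 h compound exposure at 30 °C after 4 h preincubation | detection = OD615 turbidity measurement | medium = restrictive CSMM-D medium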
A number is an active result; . = inactive; / = no result shown. Rows were chosen to be rich in hits. Some 4% of all compounds tested hit in one or more screens of this group.

SMILES	Measles CPE	RAM inhibit	INS promoter inh	Yeast life ext	Mdm2 ligase inh	BB579 growth dn
CS(=O)(=O)c1nc(-c2ccco2)cc(C(F)(F)F)n1	.	.	.	89	.	.
Cc1ccccc1OCCCN1C(=O)C(=O)c2cccc(C)c21	.	.	/	.	.	83
O=C1c2ccccc2-c2cccc(C(=O)N3CCCCCC3)c21	29	.	.	.	.	.
COC(=O)c1ccccc1NC(=O)C1CC(=O)N(c2ccc(F)cc2)C1 (stereo not given)	.	.	71	.	.	.
COC(=O)c1ccccc1NC(=O)/C=C/C(=O)O	.	.	.	.	.	.
COCCCNC(=O)CS(=O)Cc1nc(-c2cccc(OC)c2)oc1C (stereo not given)	38.9	.	/	.	.	.
Cc1cc(NC(=O)COc2ccc(Cl)cc2Cl)n(-c2ccccc2)n1	.	8.6	.	.	.	.
CCn1cc(C(=O)O)c(=O)c2cc(F)c(N3CCN(S(=O)(=O)c4ccc(NC(=O)OC)cc4)CC3)cc21	.	.	.	.	.	.
OC(Cn1cncn1)(c1ccccc1)c1ccccc1	.	.	.	.	.	92
O=C(Nc1ccc(C#Cc2ccccc2)cc1)C1CC1	58	.	.	.	.	.
Cc1ccccc1-c1nc2sc3c(c2c(=O)n1N)CCCC3	.	.	.	.	/	.
CC(C)OC(=O)c1cc2c(ccn2C)n1CC(=O)N(Cc1ccccc1)c1ccc(F)cc1	56	.	.	.	.	.
O=S(=O)(Nc1ccc(-c2csc(-c3ccccc3)n2)cc1)c1ccc(F)cc1	.	.	.	.	.	69
O=C(Nc1cccn(Cc2c(Cl)cccc2Cl)c1=O)c1ccccc1Cl	48.0	.	.	.	.	.
COc1ccc(CNC(=O)c2ccccc2C(=O)O)cc1	.	.	/	.	.	.
CC(C)n1nc(C(=O)Oc2ccc(Cl)cc2)c2ccccc2c1=O	.	.	.	29	.	.
Cc1ccc(C=C2C(Cl)=C(Cl)C(Cl)=C2Cl)cc1	/	/	/	/	49	/
Cc1c(Cl)cccc1-n1c(SCC(=O)NCc2cccs2)nnc1-c1ccncc1	.	.	91	.	.	.
COc1cc(-c2nnc(SCc3c(F)cccc3Cl)o2)cc(OC)c1OC	.	11	.	.	.	.
CCCCN(CCCC)S(=O)(=O)c1c(C)[nH]c(=O)[nH]c1=O	/	.	73	/	.	/
CCc1ccc(C(=O)COC(=O)c2ccc(Cl)nc2)cc1	/	.	/	/	.	/
O=C(O)CCC1OC(=O)C(O)=C1c1ccccc1 (stereo not given)	/	/	/	/	.	/
Cn1c(NC(=O)c2ccco2)c(-c2ccccc2)c(=O)c2ccccc21	.	.	.	.	.	.
C=CCNC(=O)COC(=O)COc1ccc(Cl)cc1	/	.	.	/	.	/
CCCCN1CC(C(=O)NC2CCCCC2)CC1=O (stereo not given)	.	.	.	.	.	.
SMILES	Measles CPE	RAM inhibit	INS promoter inh	Yeast life ext	Mdm2 ligase inh	BB579 growth dn
Cc1ccc2nc(NCCCO)[nH]c2c1	.	.	78	/	.	.
COc1cc(OC)c(NC(=O)CCCn2c(=O)oc3ccccc32)cc1Cl	.	11	.	.	.	.
O=c1[nH]c2cccnc2n1Cc1ccccc1	.	.	82	.	.	.
COc1ccc(CCNC(=O)NC23CC4CC(CC(C4)C2)C3)cc1OC	.	.	.	.	.	.
Cc1ccc(NC(=O)c2cc(NC(=O)CCC(=O)O)ccc2N2CCCCC2)cc1	.	9.0	.	.	.	.
O=C1OCc2ccc(NS(=O)(=O)c3ccc(C(F)(F)F)cc3)cc21	/	/	/	/	.	/
COc1ccccc1CNC(=O)CCC(=O)Nc1nnc(C)s1	51.3	.	/	.	.	.
Cc1ccc(S(=O)(=O)N2CCC(=O)N(C(COCc3ccccc3)Cc3ccccc3)CC2)cc1 (stereo not given)	.	.	.	.	/	.
C=CCN1C(=O)C2(NNc3ccccc3O2)c2ccccc21 (stereo not given)	.	.	.	.	.	.
CNC(=O)c1ccc2c(c1)nnn2C	.	.	.	.	.	.
CNC(=S)N(Cc1cccs1)Cc1cc2cc(OC)ccc2[nH]c1=O	.	.	.	.	.	.
COC(=O)c1cn(CC(=O)N2CCCCCC2)c2ccccc12	.	.	.	.	.	.
CCc1ccc(/C=C/C(=O)c2cc(Br)ccc(=O)c2O)cc1	.	.	.	.	.	89
O=S(=O)(Nc1nc2ccccc2nc1Nc1cccc(S(=O)(=O)N2CCCCC2)c1)c1ccccc1	.	.	.	.	.	.
CC(C)(C)n1nnnc1C(c1cccc(C(F)(F)F)c1)N1CCOCC1 (stereo not given)	27	.	/	.	.	.
Cc1ccc(CNC(=O)C2CCC(=O)N2CCc2ccccc2)cc1 (stereo not given)	.	.	.	.	.	.
O=[N+]([O-])c1cc(CN2CCCC2)c2cccnc2c1O	.	.	.	.	.	60
COc1ccc(C=C(c2ccc(OC)cc2)c2ccc(OC)cc2)cc1	.	8.5	.	.	.	.
O=c1[nH]c2ccccc2n1Cc1ccccc1	.	.	/	.	.	.
Cc1cc(=O)[nH]c(-n2nc(C)cc2C)n1	.	.	/	.	.	81
O=C(O)COc1ccccc1/C=N/NC(=O)CSc1nc2ccccc2n1Cc1ccc(Cl)cc1	/	/	/	/	.	/
CCn1c(SCC(=O)NNC(=O)c2ccc(OC)cc2)nnc1-c1cccnc1	/	.	/	/	.	/
CCn1c(O)c(C2=c3ccccc3=NC2=O)c2cc(Br)ccc21	/	.	/	/	.	/
O=C1N/C(=C/c2ccc(N3CCOCC3)o2)C(=O)N1c1ccccc1	.	.	.	.	47	.
CCn1c(C)nc2cc(-c3nnc(-c4c(-c5ccccc5)noc4C)o3)ccc21	50	.	/	.	.	.
SMILES	Measles CPE	RAM inhibit	INS promoter inh	Yeast life ext	Mdm2 ligase inh	BB579 growth dn
Cc1ccc(/C=C/C(=O)NC2CCCCCCC2)o1	.	.	.	38.1	.	.
COCCNC(=S)N1CCc2cc(OC)c(OC)cc2C1COc1ccc(C(C)C)cc1 (stereo not given)	.	.	/	.	.	.
N#C/C(=C/c1cc(Br)cs1)C(=O)NCC1CCCO1 (stereo not given)	37	.	.	.	.	.
CC(=O)N1CCN(CC(=O)Nc2cc(S(=O)(=O)N3CCOCC3)ccc2C)CC1	/	.	/	/	.	/
O=C(Oc1c(CN2CCOCC2)cc(Cl)c2cccnc12)c1ccc(F)cc1	.	.	.	28	.	.
Cc1ccc(-n2nc3c(Cl)nnc(C)c3c2C)cc1	.	.	.	.	.	.
Cc1ccc(CNS(=O)(=O)NCc2ccc(Cl)cc2)cc1	/	.	/	/	.	/
